Reference: ChEMBL document CHEMBL4616631, “Design, synthesis and evaluation of phthalide alkyl tertiary amine derivatives as promising acetylcholinesterase inhibitors with high potency and selectivity against Alzheimer's disease” (Bioorg Med Chem, 2020)
pIC50: −log10 of the molar value.

Columns and labels:
[1] = biological target: Amyloid-beta precursor protein (Homo sapiens) (UniProt P05067); assay: Inhibition of HFIP-pretreated self-induced amyloid beta (1 to 42) (unknown origin) aggregation at 25 uM measured after 24 hrs by ThT fluorescence assay relative to control
Sequence of Amyloid-beta precursor protein (Homo sapiens) (P05067 whole entry): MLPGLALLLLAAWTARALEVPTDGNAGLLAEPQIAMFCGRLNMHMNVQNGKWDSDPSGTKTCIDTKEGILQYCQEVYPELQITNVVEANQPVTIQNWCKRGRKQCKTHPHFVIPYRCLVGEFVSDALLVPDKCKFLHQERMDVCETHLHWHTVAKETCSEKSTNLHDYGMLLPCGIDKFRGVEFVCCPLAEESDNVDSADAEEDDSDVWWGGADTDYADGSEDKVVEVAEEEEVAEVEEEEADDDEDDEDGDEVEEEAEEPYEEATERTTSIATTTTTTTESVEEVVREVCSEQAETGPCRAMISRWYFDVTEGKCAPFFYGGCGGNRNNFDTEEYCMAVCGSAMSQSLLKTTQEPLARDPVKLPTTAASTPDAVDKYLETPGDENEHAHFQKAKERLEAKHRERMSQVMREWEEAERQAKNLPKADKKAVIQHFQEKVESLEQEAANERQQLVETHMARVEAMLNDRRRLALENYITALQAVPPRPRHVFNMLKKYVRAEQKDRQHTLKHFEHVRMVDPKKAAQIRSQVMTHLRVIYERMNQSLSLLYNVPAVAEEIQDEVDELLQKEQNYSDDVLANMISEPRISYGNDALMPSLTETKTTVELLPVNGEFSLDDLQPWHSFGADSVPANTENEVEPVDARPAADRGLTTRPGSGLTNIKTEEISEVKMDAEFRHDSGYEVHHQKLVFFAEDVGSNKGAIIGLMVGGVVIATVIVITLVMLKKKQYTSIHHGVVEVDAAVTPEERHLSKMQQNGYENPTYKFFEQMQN
Procedure, shortened: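 Aβ1-42 was pretreated in HFIP for 24 h at room temperature, dried, and dissolved in DMSO to a 200 µM stock. Aβ (25 µM) was incubated with compound (25 µM) at 37 °C for 24 h. ThT was added at 5 µM in glycine-NaOH, pH 8.5. Fluorescence ex 446/em 490 nm, background-subtracted; inhibition = (1−IFi/IFc)×100. Triplicate.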

[2] = biological target: T1, Amine oxidase [flavin-containing] B (Homo sapiens, UniProt P27338); assay: Inhibition of recombinant human MAO-B expressed in baculovirus infected BTI insect cells at 10 uM using kynuramine as substrate measured after 30 mins by fluorescence based assay relative to control; details: 0.5 h
T1 sequence (P27338 whole entry): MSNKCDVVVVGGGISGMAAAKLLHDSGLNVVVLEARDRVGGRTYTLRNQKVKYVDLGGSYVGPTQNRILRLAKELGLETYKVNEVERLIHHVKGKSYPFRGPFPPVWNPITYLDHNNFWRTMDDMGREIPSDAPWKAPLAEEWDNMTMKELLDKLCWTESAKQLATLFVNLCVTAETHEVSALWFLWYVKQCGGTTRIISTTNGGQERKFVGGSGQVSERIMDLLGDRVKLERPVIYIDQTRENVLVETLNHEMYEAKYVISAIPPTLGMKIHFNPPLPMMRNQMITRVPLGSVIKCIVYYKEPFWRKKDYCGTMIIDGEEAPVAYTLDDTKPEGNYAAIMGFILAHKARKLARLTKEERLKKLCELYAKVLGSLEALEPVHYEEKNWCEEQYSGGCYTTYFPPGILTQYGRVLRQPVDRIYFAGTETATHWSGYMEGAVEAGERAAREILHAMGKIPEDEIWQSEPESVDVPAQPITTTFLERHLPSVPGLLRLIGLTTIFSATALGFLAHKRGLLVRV
Procedure, shortened: (§1)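 Recombinant human MAO-A or MAO-B (7.5 µg/mL) in 100 mM potassium phosphate, pH 7.4, with 20.2 mM KCl and DMSO below 4%. Kynuramine was 45 µM for MAO-A and 30 µM for MAO-B. Incubation 30 min at 37 °C, stopped with NaOH and water, then centrifuged. Supernatant fluorescence ex 310/em 400 nm. Triplicate.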

[3] = Antioxidant activity assessed as trolox equivalent of AAPH-induced radical scavenging activity at 5 uM preincubated for 15 mins followed by AAPH addition measured every min for 90 mins by ORAC-FL assay; type: functional
Procedure, shortened: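 ORAC-FL in 75 mM phosphate buffer, pH 7.4. Sample at 5 µM was preincubated with fluorescein (150 nM final) for 15 min at 37 °C, then AAPH was added (12 mM final). Fluorescence (ex 485/em 535 nm) was read every minute for 90 min. […] Triplicate, at least three independent assays.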

[4] = biological target: T2, Amine oxidase [flavin-containing] A (Homo sapiens, UniProt P21397); assay: Inhibition of recombinant human MAO-A expressed in baculovirus infected BTI insect cells at 10 uM using kynuramine as substrate measured after 30 mins by fluorescence based assay relative to control; details: 0.5 h; procedure, shortened: as §1
T2 sequence (P21397 whole entry): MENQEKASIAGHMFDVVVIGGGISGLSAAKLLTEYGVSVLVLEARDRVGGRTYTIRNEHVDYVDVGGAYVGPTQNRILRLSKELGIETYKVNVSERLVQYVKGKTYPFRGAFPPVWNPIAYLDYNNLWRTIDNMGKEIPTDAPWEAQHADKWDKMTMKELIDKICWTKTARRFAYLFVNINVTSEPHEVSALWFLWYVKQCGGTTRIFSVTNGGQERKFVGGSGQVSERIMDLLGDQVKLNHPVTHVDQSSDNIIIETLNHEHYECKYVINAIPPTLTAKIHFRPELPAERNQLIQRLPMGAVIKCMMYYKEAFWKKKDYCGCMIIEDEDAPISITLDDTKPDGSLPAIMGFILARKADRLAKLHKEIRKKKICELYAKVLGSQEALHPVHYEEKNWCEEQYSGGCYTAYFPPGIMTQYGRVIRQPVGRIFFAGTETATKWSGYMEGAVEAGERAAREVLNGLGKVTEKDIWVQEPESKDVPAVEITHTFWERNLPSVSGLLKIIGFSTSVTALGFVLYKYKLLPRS

[5] = biological target: Acetylcholinesterase (Electrophorus electricus, UniProt O42275); assay: Inhibition of Electrophorus electricus AChE using […] as substrate incubated for 15 mins by Ellman's method
Sequence of Acetylcholinesterase (O42275 whole entry): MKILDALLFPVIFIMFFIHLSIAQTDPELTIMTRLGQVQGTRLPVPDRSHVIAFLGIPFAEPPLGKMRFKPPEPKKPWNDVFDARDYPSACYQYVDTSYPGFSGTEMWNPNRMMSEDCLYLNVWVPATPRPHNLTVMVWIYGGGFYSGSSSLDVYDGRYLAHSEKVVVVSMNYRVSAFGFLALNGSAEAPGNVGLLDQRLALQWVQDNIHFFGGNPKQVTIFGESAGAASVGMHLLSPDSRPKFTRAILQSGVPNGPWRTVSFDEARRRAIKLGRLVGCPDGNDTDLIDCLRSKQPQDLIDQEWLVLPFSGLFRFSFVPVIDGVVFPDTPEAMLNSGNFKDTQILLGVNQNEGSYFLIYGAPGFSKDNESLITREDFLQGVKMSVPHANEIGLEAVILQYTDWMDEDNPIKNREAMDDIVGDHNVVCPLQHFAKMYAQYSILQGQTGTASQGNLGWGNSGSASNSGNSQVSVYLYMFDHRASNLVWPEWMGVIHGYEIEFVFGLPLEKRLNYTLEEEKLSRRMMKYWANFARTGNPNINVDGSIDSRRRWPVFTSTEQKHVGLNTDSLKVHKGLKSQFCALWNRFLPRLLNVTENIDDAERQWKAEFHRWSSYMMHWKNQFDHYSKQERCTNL

[6] = biological target: Butyrylcholinesterase (BuChE) (Rattus norvegicus, UniProt Q9JKC1); assay: Inhibition of BuChE in rat serum at 50 uM using S-butylthiocholine iodide as substrate by Ellman's method relative to control; type: cell-free; details: probe S-butylthiocholine iodide
Sequence of Butyrylcholinesterase (BuChE) (Q9JKC1 whole entry): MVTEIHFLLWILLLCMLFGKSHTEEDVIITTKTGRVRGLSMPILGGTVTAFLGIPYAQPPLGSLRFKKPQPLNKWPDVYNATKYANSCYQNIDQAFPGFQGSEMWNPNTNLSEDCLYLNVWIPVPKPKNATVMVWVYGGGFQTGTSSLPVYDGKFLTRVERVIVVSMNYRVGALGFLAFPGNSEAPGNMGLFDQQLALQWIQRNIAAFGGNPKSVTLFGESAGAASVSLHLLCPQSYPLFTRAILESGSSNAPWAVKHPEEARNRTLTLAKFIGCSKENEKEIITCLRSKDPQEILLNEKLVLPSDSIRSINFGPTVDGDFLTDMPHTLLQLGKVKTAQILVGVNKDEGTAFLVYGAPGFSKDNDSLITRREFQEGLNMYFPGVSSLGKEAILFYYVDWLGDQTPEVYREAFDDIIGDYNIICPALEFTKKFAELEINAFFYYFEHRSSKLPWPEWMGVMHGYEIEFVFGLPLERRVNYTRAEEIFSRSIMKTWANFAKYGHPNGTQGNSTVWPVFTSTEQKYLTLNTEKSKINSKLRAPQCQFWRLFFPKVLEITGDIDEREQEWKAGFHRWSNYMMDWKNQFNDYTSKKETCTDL
Procedure, shortened: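 Rat serum (25%) as BuChE source, S-butylthiocholine iodide 1 mM, DTNB 0.2%, in 0.1 mM phosphate buffer pH 7.4, 37 °C 15 min (modified Ellman); absorbance change at 405 nm. Three independent experiments, each in triplicate.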

## COc1cc2c(cc1OC)/C(=C/CCCN(C)Cc1ccccc1)OC2=O
[1]
  inhibition: 11.7%
[2]
  inhibition at 10 µM: 11.9%
[3]
  Activity: 0.32 µMequiv/µM
[4]
  inhibition at 10 µM: 10.9%
[5]
  pIC50: 6.47
[6]
  inhibition at 50 µM: 12.2%

## CCN(CCC/C=C1/OC(=O)c2cc(OC)c(OC)cc21)Cc1ccccc1N(C)C
[1]
  inhibition: 8.2%
[2]
  inhibition at 10 µM: 2.1%
[3]
  Activity: 1.07 µMequiv/µM
[4]
  inhibition at 10 µM: 30%
[5]
  pIC50: 6.46
[6]
  inhibition at 50 µM: 43.1%

## COc1ccccc1CN(C)CCC/C=C1\OC(=O)c2cc(OC)c(OC)cc21
[1]
  inhibition: 15.1%
[2]
  inhibition at 10 µM: 10.3%
[3]
  Activity: 0.44 µMequiv/µM
[4]
  inhibition at 10 µM: 2.9%
[5]
  pIC50: 5.79
[6]
  inhibition at 50 µM: 16.8%

## CCN(CCC/C=C1\OC(=O)c2cc(OC)c(OC)cc21)Cc1ccccc1
[1]
  inhibition: 17%
[2]
  inhibition at 10 µM: 13.8%
[3]
  Activity: 0.36 µMequiv/µM
[4]
  inhibition at 10 µM: 10.4%
[5]
  pIC50: 6.44
[6]
  inhibition at 50 µM: 17.3%

## CCN(CCC/C=C1\OC(=O)c2cc(OC)c(OC)cc21)Cc1ccccc1N(C)C
[1]
  inhibition: 15.4%
[2]
  inhibition at 10 µM: 9.9%
[3]
  Activity: 0.78 µMequiv/µM
[4]
  inhibition at 10 µM: 29.1%
[5]
  pIC50: 6.68
[6]
  inhibition at 50 µM: 40.5%

## CCN(CCC/C=C1\OC(=O)c2cc(OC)c(OC)cc21)Cc1ccccc1OC
[1]
  inhibition: 23.8%
[2]
  inhibition at 10 µM: 12%
[3]
  Activity: 0.94 µMequiv/µM
[4]
  inhibition at 10 µM: 26.7%
[5]
  pIC50: 5.81
[6]
  inhibition at 50 µM: 18.7%

## COc1cc2c(cc1OC)C(CCCCN1CCCCC1)OC2=O (stereo unspecified)
[1]
  inhibition: < 5%
[2]
  inhibition at 10 µM: 34.7%
[3]
  Activity: 0.22 µMequiv/µM
[4]
  inhibition at 10 µM: 1.92%
[5]
  pIC50: 4.80
[6]
  inhibition at 50 µM: 8.14%

## CCN(CCCCC1OC(=O)c2cc(OC)c(OC)cc21)Cc1ccc(N(C)C)cc1 (stereo unspecified)
[1]
  inhibition: < 5%
[2]
  inhibition at 10 µM: 9.47%
[3]
  Activity: 2.59 µMequiv/µM
[4]
  inhibition at 10 µM: 12.1%
[5]
  pIC50: 4.60
[6]
  inhibition at 50 µM: 6.2%

## CCN(CCCCCCC1OC(=O)c2cc(OC)c(OC)cc21)Cc1ccccc1N(C)C (stereo unspecified)
[1]
  inhibition: 7.66%
[2]
  inhibition at 10 µM: 13.4%
[3]
  Activity: 0.6 µMequiv/µM
[4]
  inhibition at 10 µM: 14.3%
[5]
  pIC50: 5.91
[6]
  inhibition at 50 µM: 40.5%

## CCN(CCCCC/C=C1/OC(=O)c2cc(OC)c(OC)cc21)Cc1ccccc1N(C)C
[1]
  inhibition: 13%
[2]
  inhibition at 10 µM: 7.3%
[3]
  Activity: 1.2 µMequiv/µM
[4]
  inhibition at 10 µM: 28%
[5]
  pIC50: 6.05
[6]
  inhibition at 50 µM: 35.2%

## CCN(CCCCC1OC(=O)c2cc(OC)c(OC)cc21)Cc1ccccc1N(C)C (stereo unspecified)
[1]
  inhibition: 15.3%
[2]
  inhibition at 10 µM: 15%
[3]
  Activity: 0.43 µMequiv/µM
[4]
  inhibition at 10 µM: 17.8%
[5]
  pIC50: 6.59
[6]
  inhibition at 50 µM: 44.8%

## CCN(CC)CCC/C=C1/OC(=O)c2cc(OC)c(OC)cc21
[1]
  inhibition: 15.1%
[2]
  inhibition at 10 µM: 19.7%
[3]
  Activity: 0.22 µMequiv/µM
[4]
  inhibition at 10 µM: 5.77%
[5]
  pIC50: 5.20
[6]
  inhibition at 50 µM: 4.19%

## CCN(CCC/C=C1\OC(=O)c2cc(OC)c(OC)cc21)Cc1ccc(N(C)C)cc1
[1]
  inhibition: 22%
[2]
  inhibition at 10 µM: 8.86%
[3]
  Activity: 2.75 µMequiv/µM
[4]
  inhibition at 10 µM: 12.9%
[5]
  pIC50: 4.63
[6]
  inhibition at 50 µM: 13.6%

## CCN(CCC/C=C1/OC(=O)c2cc(OC)c(OC)cc21)Cc1ccccc1
[1]
  inhibition: 30.3%
[2]
  inhibition at 10 µM: 15.8%
[3]
  Activity: 0.52 µMequiv/µM
[4]
  inhibition at 10 µM: 12.6%
[5]
  pIC50: 5.85
[6]
  inhibition at 50 µM: 11%

## CCN(CCCCC1OC(=O)c2cc(OC)c(OC)cc21)Cc1ccccc1OC (stereo unspecified)
[1]
  inhibition: 13.8%
[2]
  inhibition at 10 µM: 10.4%
[3]
  Activity: 0.74 µMequiv/µM
[4]
  inhibition at 10 µM: 27.8%
[5]
  pIC50: 6.43
[6]
  inhibition at 50 µM: 29.8%

## CCN(CCC/C=C1/OC(=O)c2cc(OC)c(OC)cc21)Cc1ccccc1OC
[1]
  inhibition: 19%
[2]
  inhibition at 10 µM: 4.8%
[3]
  Activity: 0.53 µMequiv/µM
[4]
  inhibition at 10 µM: 27.1%
[5]
  pIC50: 6.10
[6]
  inhibition at 50 µM: 19.1%

## COc1cc2c(cc1OC)/C(=C\CCCN(C)Cc1ccccc1)OC2=O
[1]
  inhibition: 8.6%
[2]
  inhibition at 10 µM: 1.09%
[3]
  Activity: 0.49 µMequiv/µM
[4]
  inhibition at 10 µM: 17.9%
[5]
  pIC50: 6.19
[6]
  inhibition at 50 µM: 27.3%

## COc1ccccc1CN(C)CCC/C=C1/OC(=O)c2cc(OC)c(OC)cc21
[1]
  inhibition: 19.1%
[2]
  inhibition at 10 µM: 9.44%
[3]
  Activity: 0.38 µMequiv/µM
[4]
  inhibition at 10 µM: 4.9%
[5]
  pIC50: 6.39
[6]
  inhibition at 50 µM: 21.9%

## CCN(CC)CCCCC1OC(=O)c2cc(OC)c(OC)cc21 (stereo unspecified)
[1]
  inhibition: 15%
[2]
  inhibition at 10 µM: 21.5%
[3]
  Activity: 0.31 µMequiv/µM
[4]
  inhibition at 10 µM: 2.45%
[5]
  pIC50: 4.83
[6]
  inhibition at 50 µM: 5.1%

## CCN(CCC/C=C1/OC(=O)c2cc(OC)c(OC)cc21)Cc1ccc(N(C)C)cc1
[1]
  inhibition: 21.7%
[2]
  inhibition at 10 µM: 17%
[3]
  Activity: 2.89 µMequiv/µM
[4]
  inhibition at 10 µM: 12.7%
[5]
  pIC50: 4.86
[6]
  inhibition at 50 µM: 14.1%

## COc1cc2c(cc1OC)/C(=C\CCCN1CCCCC1)OC2=O
[1]
  inhibition: 11.3%
[2]
  inhibition at 10 µM: 38.8%
[3]
  Activity: 0.32 µMequiv/µM
[4]
  inhibition at 10 µM: 1.52%
[5]
  pIC50: 6.36
[6]
  inhibition at 50 µM: 26.9%
